Measured values: article PMC4355479 (Molecular cell, 2015)

Tests used:
MZM-REP, REP mutant = test: ITC with REP mutant of MZM-REP; format: binding; settings: 25 C; 42 μM; HEPES pH 7.4, 500 mM NaCl; REP side mutated; Figure 5C
In short: (§1)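 MZM-REP protein is expressed as an N-terminal His6-SUMO fusion and loaded in the ITC cell at 42 μM, 25 C, stirred at 1000 RPM. Jag1 tail polypeptide is the titrant. Binding parameters come from a one-site binding model fit.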

[1] = system: MZM-REP protein of Mib1 with deletion of residues 315-330; test: ITC with crystallization construct MZM-REP; format: binding; settings: Table S1
In short: as §1

[2] = system: Mib1 with deletion of either the MZM or REP region; test: Co-immunoprecipitation with Mib1 lacking MZM or REP region; format: cell-based; settings: HEK293T cells, Figure S1A
mutated Mib1 (ΔRNG) = test: Co-immunoprecipitation with Mib1 mutated at MZM and/or REP interface; format: cell-based; settings: HEK293T cells, Figure 5D
In short: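 Myc-tagged Mib1 (ΔRNG) and V5-tagged Jag1 co-transfected into sub-confluent HEK293T cells by lipofection. After 48 hr, cells lysed on ice in 0.5% Fos-Choline 12, 50 mM HEPES pH 7.4, 150 mM NaCl, DTT, ZnCl2, CaCl2 and protease inhibitors. Cleared lysate incubated with anti-V5 agarose for 1 hr at 4 C. Beads washed 3x, then analysed by anti-Myc and anti-V5 Western blot.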

[3] = system: Mib1 with Asp to Asn mutations in one or both Mib repeat(s); test: Co-immunoprecipitation with Mib1 Asp to Asn mutants in one or both Mib repeat; format: cell-based; settings: HEK293T cells, Figure S3D

Row | Substance | binding to REP mutant by ITC (MZM-REP, REP mutant) | effect of Mib1 Δ315-330 deletion on binding to Jag1 [1] | co-immunoprecipitation with Mib1 lacking MZM or REP region [2] | co-immunoprecipitation with Mib1, both interfaces mutated (mutated Mib1 (ΔRNG); both interfaces in combination) | co-immunoprecipitation with Mib1, MZM interface mutated (mutated Mib1 (ΔRNG); mutation targeting MZM:N-box interface alone) | co-immunoprecipitation with Mib1, REP interface mutated (mutated Mib1 (ΔRNG); mutation targeting REP:C-box interface alone) | contribution of Mib repeats to C-box binding, co-immunoprecipitation [3]
1 | full-length tail: Jag1 intracellular tail; HA-tagged in ubiquitin transfer; as DLL4 chimera in reporter assay | attenuates binding |  |  |  |  |  | 
2 | Jag1: Jag1 construct, V5-tagged in co-immunoprecipitation |  | does not deleteriously affect binding | eliminates co-immunoprecipitation (co-IP) | prevent co-immunoprecipitation | prevent co-immunoprecipitation | prevent co-immunoprecipitation | first Mib repeat exerts a dominant role in C-box binding
